Reference: ChEMBL document CHEMBL1152380, “The synthesis and biological evaluation of a novel series of C7 non-basic substituted fluoroquinolones as antibacterial agents” (2009)
≈ marks a conversion by molar mass, not a printed value.

Key:
Assay type in all cases: functional
[1] = system: Streptococcus pneumoniae; assay: Antibacterial activity against multidrug-resistant Streptococcus pneumoniae clinical isolates by microbroth dilution technique
[2] = system: Staphylococcus epidermidis; assay: Antibacterial activity against Staphylococcus epidermidis ATCC 12228 by microbroth dilution technique
Outline: (§1)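 MIC, taken as the lowest drug concentration that prevents visible growth, determined by broth microdilution following the National Committee for Clinical and Laboratory Standards method. Strains were reference strains from the American Type Culture Collection or clinical isolates from the hospital culture collection.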

[3] = system: Pseudomonas aeruginosa; assay: Antibacterial activity against Pseudomonas aeruginosa ATCC 27853 by microbroth dilution technique
Outline: (§2)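 Broth microdilution run to the National Committee for Clinical and Laboratory Standards method. MIC is taken as the lowest drug concentration that prevents visible bacterial growth. Strains were clinical isolates from a hospital culture collection or ATCC reference strains.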

[4] = system: Escherichia coli; assay: Antibacterial activity against Escherichia coli ATCC 25922 by microbroth dilution technique; outline: as §1
[5] = system: Enterococcus faecalis; assay: Antibacterial activity against Enterococcus faecalis ATCC 29212 by microbroth dilution technique; outline: as §1
[6] = system: Streptococcus pneumoniae; assay: Antibacterial activity against Streptococcus pneumoniae ATCC 49619 by microbroth dilution technique; outline: as §2
[7] = system: Pseudomonas aeruginosa; assay: Antibacterial activity against multidrug-resistant Pseudomonas aeruginosa clinical isolates by microbroth dilution technique
[8] = system: Staphylococcus aureus; assay: Antibacterial activity against multidrug-resistant Staphylococcus aureus clinical isolates by microbroth dilution technique
[9] = system: Staphylococcus aureus; assay: Antibacterial activity against Staphylococcus aureus ATCC 25923 by microbroth dilution technique; outline: as §1
[10] = Streptococcus pneumoniae, read-out: MIC
[11] = Staphylococcus epidermidis, ATCC 12228, read-out: MIC
[12] = Pseudomonas aeruginosa, ATCC 27853, read-out: MIC
[13] = Escherichia coli, ATCC 25922, read-out: MIC
[14] = Enterococcus faecalis, ATCC 29212, read-out: MIC
[15] = Streptococcus pneumoniae, ATCC 49619, read-out: MIC
[16] = Pseudomonas aeruginosa, read-out: MIC
[17] = Staphylococcus aureus, ATCC 25923, read-out: MIC

| Compound | MIC [1, 10] | MIC [2, 11] | MIC [3, 12] | MIC [4, 13] | MIC [5, 14] | MIC [6, 15] | MIC [7, 16] | MIC [8] | MIC [9, 17] | MIC [2] | MIC [5] | MIC [6] | MIC [7] | MIC [9] | MIC [1] | MIC [3] | MIC [4] |
| --- | --- | --- | --- | --- | --- | --- | --- | --- | --- | --- | --- | --- | --- | --- | --- | --- | --- |
| O=C(O)c1cn(C2CC2)c2nc(N3CCC[C@H]3Cn3cc(CO)nn3)c(F)cc2c1=O | 4 µg/mL (≈ 9.34 µM) | 32 µg/mL (≈ 74.7 µM) | 32 µg/mL (≈ 74.7 µM) | 32 µg/mL (≈ 74.7 µM) | 4 µg/mL (≈ 9.34 µM) | 8 µg/mL (≈ 18.7 µM) | 32 µg/mL (≈ 74.7 µM) | > 32 µg/mL | 32 µg/mL (≈ 74.7 µM) |  |  |  |  |  |  |  |  |
| COC(=O)[C@@H]1C[C@@H](n2cc(Cc3ccccc3)nn2)CN1c1nc2c(cc1F)c(=O)c(C(=O)O)cn2C1CC1 | 8 µg/mL (≈ 15 µM) | > 32 µg/mL | 32 µg/mL (≈ 60.1 µM) | 32 µg/mL (≈ 60.1 µM) | 16 µg/mL (≈ 30 µM) | 4 µg/mL (≈ 7.51 µM) | 32 µg/mL (≈ 60.1 µM) | > 32 µg/mL | > 32 µg/mL |  |  |  |  |  |  |  |  |
| O=C(O)c1cn(C2CC2)c2nc(N3CC4CC3CS4)c(F)cc2c1=O (stereo not given) | 0.031 µg/mL (≈ 0.0858 µM) | 0.125 µg/mL (≈ 0.346 µM) | 2 µg/mL (≈ 5.53 µM) | 0.125 µg/mL (≈ 0.346 µM) | 0.125 µg/mL (≈ 0.346 µM) | 0.031 µg/mL (≈ 0.0858 µM) | 32 µg/mL (≈ 88.5 µM) | > 32 µg/mL | 0.016 µg/mL (≈ 0.0443 µM) |  |  |  |  |  |  |  |  |
| O=C(O)c1cn(C2CC2)c2nc(N3CCC[C@H]3CO)c(F)cc2c1=O | 0.5 µg/mL (≈ 1.44 µM) | 8 µg/mL (≈ 23 µM) | 32 µg/mL (≈ 92.1 µM) | 2 µg/mL (≈ 5.76 µM) | 0.5 µg/mL (≈ 1.44 µM) | 0.5 µg/mL (≈ 1.44 µM) | 32 µg/mL (≈ 92.1 µM) | > 32 µg/mL | 0.5 µg/mL (≈ 1.44 µM) |  |  |  |  |  |  |  |  |
| C[C@H](O)[C@@H]1C[C@@H](O)CN1c1nc2c(cc1F)c(=O)c(C(=O)O)cn2C1CC1 | 2 µg/mL (≈ 5.3 µM) | 32 µg/mL (≈ 84.8 µM) | 32 µg/mL (≈ 84.8 µM) | 8 µg/mL (≈ 21.2 µM) | 4 µg/mL (≈ 10.6 µM) | 1 µg/mL (≈ 2.65 µM) | 32 µg/mL (≈ 84.8 µM) | > 32 µg/mL | 16 µg/mL (≈ 42.4 µM) |  |  |  |  |  |  |  |  |
| C[C@@H](O)[C@@H]1C[C@@H](O)CN1c1nc2c(cc1F)c(=O)c(C(=O)O)cn2C1CC1 | 8 µg/mL (≈ 21.2 µM) | > 32 µg/mL | 32 µg/mL (≈ 84.8 µM) | 16 µg/mL (≈ 42.4 µM) | 2 µg/mL (≈ 5.3 µM) | 2 µg/mL (≈ 5.3 µM) | 32 µg/mL (≈ 84.8 µM) | > 32 µg/mL | 32 µg/mL (≈ 84.8 µM) |  |  |  |  |  |  |  |  |
| O=C(O)c1cn(C2CC2)c2nc(N3CCC[C@H]3Cn3cc(-c4ccccc4)nn3)c(F)cc2c1=O |  | > 32 µg/mL | > 32 µg/mL | > 32 µg/mL | 4 µg/mL (≈ 8.43 µM) |  |  |  | 1 µg/mL (≈ 2.11 µM) |  |  |  |  |  |  |  |  |
| O=C(O)c1cn(C2CC2)c2nc(N3C[C@@H](O)[C@H](O)C3)c(F)cc2c1=O | 2 µg/mL (≈ 5.73 µM) | > 32 µg/mL | 32 µg/mL (≈ 91.6 µM) | 4 µg/mL (≈ 11.5 µM) | 2 µg/mL (≈ 5.73 µM) | 2 µg/mL (≈ 5.73 µM) | 32 µg/mL (≈ 91.6 µM) | > 32 µg/mL | 4 µg/mL (≈ 11.5 µM) |  |  |  |  |  |  |  |  |
| CN[C@H](CC(C)C)C(=O)N[C@H]1C(=O)N[C@@H](CC(N)=O)C(=O)N[C@H]2C(=O)N[C@H]3C(=O)N[C@H](C(=O)N[C@H](C(=O)O)c4cc(O)cc(O)c4-c4cc3ccc4O)[C@H](O)c3ccc(c(Cl)c3)Oc3cc2cc(c3O[C@@H]2O[C@H](CO)[C@@H](O)[C@H](O)[C@H]2O[C@H]2C[C@](C)(N)[C@H](O)[C@H](C)O2)Oc2ccc(cc2Cl)[C@H]1O [VANCOMYCIN] | 2 µg/mL (≈ 1.38 µM) |  |  |  | 0.5 µg/mL (≈ 0.345 µM) | 1 µg/mL (≈ 0.69 µM) |  |  |  |  |  |  |  |  |  |  |  |
| COC(=O)[C@@H]1C[C@@H](O)CN1c1nc2c(cc1F)c(=O)c(C(=O)O)cn2C1CC1 | 0.5 µg/mL (≈ 1.28 µM) | 16 µg/mL (≈ 40.9 µM) | 32 µg/mL (≈ 81.8 µM) | 8 µg/mL (≈ 20.4 µM) | 1 µg/mL (≈ 2.56 µM) | 0.5 µg/mL (≈ 1.28 µM) | 32 µg/mL (≈ 81.8 µM) | > 32 µg/mL | 2 µg/mL (≈ 5.11 µM) |  |  |  |  |  |  |  |  |
| O=C(O)c1cn(C2CC2)c2cc(N3CCNCC3)c(F)cc2c1=O [CIPROFLOXACIN] |  | 0.5 µg/mL (≈ 1.51 µM) |  |  | 0.5 µg/mL (≈ 1.51 µM) |  |  |  |  |  |  |  |  |  |  |  |  |
| O=C(O)c1cn(C2CC2)c2nc(N3C[C@H](O)C[C@H]3CO)c(F)cc2c1=O | 8 µg/mL (≈ 22 µM) | > 32 µg/mL | 32 µg/mL (≈ 88.1 µM) | 32 µg/mL (≈ 88.1 µM) | 4 µg/mL (≈ 11 µM) | 8 µg/mL (≈ 22 µM) | 32 µg/mL (≈ 88.1 µM) | > 32 µg/mL | 16 µg/mL (≈ 44 µM) |  |  |  |  |  |  |  |  |
| COC(=O)[C@@H]1C[C@@H](n2cc(CO)nn2)CN1c1nc2c(cc1F)c(=O)c(C(=O)O)cn2C1CC1 | 1 µg/mL (≈ 2.12 µM) | 8 µg/mL (≈ 16.9 µM) | 32 µg/mL (≈ 67.7 µM) | 4 µg/mL (≈ 8.47 µM) | 0.5 µg/mL (≈ 1.06 µM) | 1 µg/mL (≈ 2.12 µM) | > 32 µg/mL | > 32 µg/mL | 4 µg/mL (≈ 8.47 µM) |  |  |  |  |  |  |  |  |
| O=C(O)c1cn(C2CC2)c2nc(N3CC4CC3CS4(=O)=O)c(F)cc2c1=O (stereo not given) | 0.031 µg/mL (≈ 0.0788 µM) | 0.5 µg/mL (≈ 1.27 µM) | 8 µg/mL (≈ 20.3 µM) | 0.125 µg/mL (≈ 0.318 µM) | 0.063 µg/mL (≈ 0.16 µM) | 0.063 µg/mL (≈ 0.16 µM) | 32 µg/mL (≈ 81.3 µM) | > 32 µg/mL | 0.016 µg/mL (≈ 0.0407 µM) |  |  |  |  |  |  |  |  |
| CC(C)(C)OC(=O)N1CC2CC1CN2c1nc2c(cc1F)c(=O)c(C(=O)O)cn2C1CC1 (stereo not given) | 0.5 µg/mL (≈ 1.12 µM) | 4 µg/mL (≈ 9 µM) | 32 µg/mL (≈ 72 µM) | 4 µg/mL (≈ 9 µM) | 0.5 µg/mL (≈ 1.12 µM) | 2 µg/mL (≈ 4.5 µM) | 32 µg/mL (≈ 72 µM) | > 32 µg/mL | 0.25 µg/mL (≈ 0.562 µM) |  |  |  |  |  |  |  |  |
| O=C(O)c1cn(C2CC2)c2nc(N3CC4CC3C[S+]4[O-])c(F)cc2c1=O (stereo in doubt; 6.28) | 0.25 µg/mL (≈ 0.662 µM) |  | 32 µg/mL (≈ 84.8 µM) | 1 µg/mL (≈ 2.65 µM) |  |  |  | > 32 µg/mL |  | 4 µg/mL (≈ 10.6 µM) | 1 µg/mL (≈ 2.65 µM) | 0.5 µg/mL (≈ 1.32 µM) | 32 µg/mL (≈ 84.8 µM) | 4 µg/mL (≈ 10.6 µM) |  |  |  |
| O=C(O)c1cn(C2CC2)c2nc(N3CC4CC3C[S+]4[O-])c(F)cc2c1=O (stereo in doubt; 6.26) |  |  |  |  |  |  | 32 µg/mL (≈ 84.8 µM) |  |  | 1 µg/mL (≈ 2.65 µM) | 0.25 µg/mL (≈ 0.662 µM) | 0.125 µg/mL (≈ 0.331 µM) |  | 1 µg/mL (≈ 2.65 µM) | 0.125 µg/mL (≈ 0.331 µM) | 16 µg/mL (≈ 42.4 µM) | 0.5 µg/mL (≈ 1.32 µM) |
